Results as given in ChEMBL document CHEMBL1148471, “Synthesis of mono- and bisdihydrodipyridopyrazines and assessment of their DNA binding and cytotoxic properties” (J Med Chem, 2004).
The source made the active and inactive calls. No cut-off for these calls is given here.

Legend:
L1210 [1] = assay: Percentage of L1210 cell line in S-phase of cell cycle at 100 uM; NS = no specific effect (toxic at 2 uM); format: functional, cell-based; details: Mus musculus
Method in brief: (§1)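 L1210 cells (2.5 × 10^5 cells/mL) incubated 21 h with compound at the stated concentration. Cells fixed in 70% ethanol, then stained 30 min at 20 °C in PBS with 100 µg/mL RNase and 25 µg/mL propidium iodide. Flow cytometry on 10^4 cells per sample, 488 nm excitation, 615 nm long-pass emission. Output is the percentage of cells in each cycle phase.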

L1210 [2] = assay: Inhibitory concentration against L1210 murine leukemia cell line; format: functional, cell-based; details: Mus musculus
Method in brief: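 L1210 cells grown in RPMI 1640 with 10% fetal calf serum, 2 mM L-glutamine, penicillin/streptomycin and 10 mM HEPES (pH 7.4). Cells exposed 48 h to graded concentrations (nine serial dilutions, triplicate). Viability read by microculture tetrazolium assay. IC50 = concentration reducing optical density by 50% versus untreated controls.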

L1210 [3] = assay: Toxicity of compound was tested at 25 uM;Toxic; format: cell-based; details: mouse, l1210, 25 µM
L1210 [4] = assay: Percentage of L1210 cell line in S-phase of cell cycle at 100 uM; NS = no specific effect (toxic at 5 uM); format: functional, cell-based; details: Mus musculus; method in brief: as §1
L1210 [5] = assay: Percentage of L1210 cell line in 8 N-phase of cell cycle at 1 uM; Toxic; format: toxicity, cell-based; details: mouse, l1210, 1 µM; method in brief: as §1
L1210 [6] = assay: Percentage of L1210 cell line in G2M-phase of cell cycle at 1 uM; format: functional, Mus musculus; method in brief: as §1
L1210 [7] = assay: Percentage of L1210 cell line in S-phase of cell cycle at 100 uM; format: functional, Mus musculus; method in brief: as §1
L1210 [8] = assay: Percentage of L1210 cell line in G2M-phase of cell cycle at 100 uM; format: functional, Mus musculus; method in brief: as §1
L1210 [9] = assay: Percentage of L1210 cell line in G2M-phase of cell cycle at 10 uM; format: functional, Mus musculus; method in brief: as §1
L1210 [10] = assay: Percentage of L1210 cell line in G2M-phase of cell cycle at 50 uM; format: functional, Mus musculus; method in brief: as §1
L1210 [11] = assay: Percentage of L1210 cell line in S-phase of cell cycle at 100 uM; NS = no specific effect (toxic at 10 uM); format: functional, cell-based; details: Mus musculus; method in brief: as §1
L1210 [12] = assay: Percentage of L1210 cell line in G2M-phase of cell cycle at 25 uM; format: functional, Mus musculus; method in brief: as §1
L1210 [13] = assay: Percentage of L1210 cell line in 8 N-phase of cell cycle at 1 uM; format: functional, Mus musculus; method in brief: as §1
L1210 [14] = assay: Percentage of L1210 cell line in 8 N-phase of cell cycle at 5 uM; format: functional, Mus musculus; method in brief: as §1
L1210 [15] = assay: Percentage of L1210 cell line in G2M-phase of cell cycle at 5 uM; format: functional, Mus musculus; method in brief: as §1
L1210 [16] = assay: Percentage of L1210 cell line in 8 N-phase of cell cycle at 10 uM; format: functional, Mus musculus; method in brief: as §1
L1210 [17] = assay: Percentage of L1210 cell line in G2M-phase of cell cycle at 0.5 uM; format: functional, Mus musculus; method in brief: as §1
L1210 [18] = assay: Percentage of L1210 cell line in 8 N-phase of cell cycle at 0.5 uM; format: functional, Mus musculus; method in brief: as §1
L1210 [19] = assay: Percentage of L1210 cell line in G2M-phase of cell cycle at 2 uM; format: functional, Mus musculus; method in brief: as §1
L1210 [20] = assay: Percentage of L1210 cell line in G1-phase of cell cycle at 25 uM; format: functional, Mus musculus; method in brief: as §1
L1210 [21] = assay: Percentage of L1210 cell line in G2M-phase of cell cycle at 20 uM; format: functional, Mus musculus; method in brief: as §1

## CN1c2ccc(CNCCCCCCCNCc3ccc4c(n3)N(C)c3cccnc3N4C)nc2N(C)c2cccnc21
L1210 [1]
  Activity: inactive
L1210 [2]
  IC50: 500 nM

## CN(C)CCCCCNCc1ccc2c(n1)N(C)c1ncccc1N2C
L1210 [2]
  IC50: 500 nM
L1210 [3]
  Activity: Toxic

## CN(C)CCC(=O)NCc1ccc2c(n1)N(C)c1ncccc1N2C
L1210 [2]
  IC50: 21100 nM

## CN1c2cccnc2N(C)c2nc(CNCCCCCCCNCc3ccc4c(n3)N(C)c3ncccc3N4C)ccc21
L1210 [4]
  Activity: inactive
L1210 [2]
  IC50: 710 nM

## CN1c2cccnc2N(C)c2nc(CNCCCN)ccc21
L1210 [5]
  Activity: Toxic
L1210 [6]
  Activity: 65%
L1210 [2]
  IC50: 140 nM

## CN1c2cccnc2N(C)c2ncccc21
L1210 [2]
  IC50: 34000 nM
L1210 [7]
  Activity: 49%
L1210 [8]
  Activity: 34%

## CN1c2cccnc2N(C)c2nc(CNCCCCNCc3ccc4c(n3)N(C)c3ncccc3N4C)ccc21
L1210 [4]; in the assay text read “at 5 uM” for “at 100 uM”
  Activity: inactive
L1210 [2]
  IC50: 1700 nM

## CN(C)CCCNC(=O)c1ccc2c(n1)N(C)c1ncccc1N2C
L1210 [9]
  Activity: 67%
L1210 [2]
  IC50: 1700 nM

## CN(C)CCCN(C)Cc1ccc2c(n1)N(C)c1ncccc1N2C
L1210 [2]
  IC50: 11500 nM

## CN1c2ccc(C=O)nc2N(C)c2cccnc21
L1210 [10]
  Activity: 90%
L1210 [2]
  IC50: 21600 nM

## CN1c2ccc(CNCCCNCc3ccc4c(n3)N(C)c3cccnc3N4C)nc2N(C)c2cccnc21
L1210 [11]
  Activity: inactive
L1210 [2]
  IC50: 4000 nM

## CN1c2cccnc2N(C)c2nc(C=O)ccc21
L1210 [2]
  IC50: 20000 nM

## CN(C)CCCNCc1ccc2c(n1)N(C)c1cccnc1N2C
L1210 [2]
  IC50: 9200 nM
L1210 [12]
  Activity: 39%

## CN(C)CCCNCc1ccc2c(n1)N(C)c1ncccc1N2C
L1210 [6]
  Activity: 66%
L1210 [2]
  IC50: 170 nM
L1210 [13]
  Activity: 14%

## CN1c2cccnc2N(C)c2nc(CNCCCOCCCNCc3ccc4c(n3)N(C)c3ncccc3N4C)ccc21
L1210 [14]
  Activity: 18%
L1210 [15]
  Activity: 78%
L1210 [2]
  IC50: 680 nM

## CN1c2cccnc2N(C)c2nc(CNCCCNCCCCNCCCNCc3ccc4c(n3)N(C)c3ncccc3N4C)ccc21
L1210 [15]
  Activity: 72%
L1210 [2]
  IC50: 710 nM

## CN1c2cccnc2N(C)c2cccnc21
L1210 [2]
  IC50: 31100 nM
L1210 [7]
  Activity: 51%

## CN1c2cccnc2N(C)c2nc(CNCCCNCCCNCc3ccc4c(n3)N(C)c3ncccc3N4C)ccc21
L1210 [6]
  Activity: 65%
L1210 [2]
  IC50: 360 nM
L1210 [13]
  Activity: 18%

## CN(C)CCNCc1ccc2c(n1)N(C)c1ncccc1N2C
L1210 [9]
  Activity: 47%
L1210 [2]
  IC50: 11300 nM
L1210 [16]
  Activity: 4%

## CN1c2cccnc2N(C)c2nc(CNCCCNCc3ccc4c(n3)N(C)c3ncccc3N4C)ccc21
L1210 [6]
  Activity: 68%
L1210 [2]
  IC50: 430 nM

## CN(C)CCCCNCc1ccc2c(n1)N(C)c1ncccc1N2C
L1210 [17]
  Activity: 54%
L1210 [2]
  IC50: 140 nM
L1210 [18]
  Activity: 32%

## CN1c2cccnc2N(C)c2nc(CNCCCNCc3ccc4c(n3)N(C)c3cccnc3N4C)ccc21
L1210 [19]
  Activity: 66%
L1210 [2]
  IC50: 480 nM

## CN(CCCNCc1ccc2c(n1)N(C)c1cccnc1N2C)CCCNCc1ccc2c(n1)N(C)c1cccnc1N2C
L1210 [11]
  Activity: inactive
L1210 [2]
  IC50: 3500 nM

## CN(C)CCNCc1ccc2c(n1)N(C)c1cccnc1N2C
L1210 [2]
  IC50: 26700 nM
L1210 [20]
  Activity: 55%

## CN1c2cccnc2N(C)c2nc(CNCCNCCNCCNCc3ccc4c(n3)N(C)c3ncccc3N4C)ccc21
L1210 [21]
  Activity: 70%
L1210 [2]
  IC50: 4100 nM

## CN1c2cccnc2N(C)c2nc(CNCCNCc3ccc4c(n3)N(C)c3ncccc3N4C)ccc21
L1210 [9]
  Activity: 79%
L1210 [2]
  IC50: 2700 nM
